Experimental findings from ChEMBL document CHEMBL1146282, “Novel beta-lactam derivatives: potent and selective inhibitors of the chymotrypsin-like activity of the human 20S proteasome” (Bioorg Med Chem Lett, 2007) are described below.

SMILES strings stand for the structures. Active and inactive are the calls of the source. The calls are words filed in the database; no cut-off is given here.

The species named for one assay is Homo sapiens. The assay can be described thus: Selectivity for chymotrypsin-like activity of human 20S proteasome over post-glutamyl-peptide hydrolytic activity of human 20S proteasome.
Consider `COc1ccc(C[C@H](NC(=O)Cc2cccc(Oc3ccccc3)c2)C(=O)N[C@H](C(=O)N[C@]2(Cc3ccccc3)CNC2=O)C(C)C)c(OC)c1OC`, for which the Ratio was greater than 350.

Take `COc1ccc(C[C@H](NC(=O)Cc2cccc(Oc3ccccc3)c2)C(=O)N[C@H](C(=O)N[C@]2(CC(C)C)CNC2=O)C(C)C)c(OC)c1OC`: the Ratio is greater than 350.

For the compound `CC(C)C[C@@]1(NC(=O)[C@@H](NC(=O)[C@H](Cc2ccccc2)NC(=O)Cc2cccc(Oc3ccccc3)c2)C(C)C)CNC1=O`, the Ratio is greater than 350.

Tested on in a further assay: not listed separately
Kind of assay: Inhibition of chymotrypsin-like activity of human 20S proteasome. The method, boiled down:
(§1)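 Human 20S proteasome purified in-house from blood, assayed in vitro with fluorogenic AMC peptides: Suc-Leu-Leu-Val-Tyr-AMC (chymotrypsin-like), Boc-Leu-Arg-Arg-AMC (trypsin-like), Z-Leu-Leu-Glu-AMC (post-glutamyl-peptide hydrolytic-like). Hydrolysis followed by fluorescence rise (ex 355/em 460 nm). IC50 taken from initial linear rates, as inhibitor concentration halving the proteasome-catalysed hydrolysis rate.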
As usually defined, the IC50 is the midpoint of a concentration-inhibition curve. Turning to `COc1ccc(C[C@H](NC(=O)Cc2cccc(Oc3ccccc3)c2)C(=O)N[C@H](C(=O)N[C@]2(Cc3ccccc3)CNC2=O)C(C)C)c(OC)c1OC`, the IC50 is 1.4 nM.

`COc1ccc(C[C@H](NC(=O)OCc2ccccc2)C(=O)N[C@H](C(=O)N[C@]2(Cc3ccccc3)CNC2=O)C(C)C)c(OC)c1OC` displayed an IC50 of 5 nM.

For `COc1ccc(C[C@H](NC(=O)OCc2ccccc2)C(=O)N[C@H](C(=O)N[C@@]2(Cc3ccccc3)CNC2=O)C(C)C)c(OC)c1OC`, half-maximal inhibition (IC50) required 1400 nM.

The compound `CC(C)C[C@]1(NC(=O)[C@@H](NC(=O)[C@H](Cc2ccccc2)NC(=O)Cc2cccc(Oc3ccccc3)c2)C(C)C)CNC1=O` yielded an IC50 of 38000 nM.

The compound `COc1ccc(C[C@H](NC(=O)Cc2cccc(Oc3ccccc3)c2)C(=O)N[C@H](C(=O)N[C@@]2(Cc3ccccc3)CNC2=O)C(C)C)c(OC)c1OC` displayed an IC50 of 170 nM.

For `COc1ccc(C[C@H](NC(=O)Cc2cccc(Oc3ccccc3)c2)C(=O)N[C@H](C(=O)N[C@]2(CC(C)C)CNC2=O)C(C)C)c(OC)c1OC`, 2.5 nM corresponded to half-maximal inhibition (IC50).

`COc1ccc(C[C@H](NC(=O)Cc2cccc(Oc3ccccc3)c2)C(=O)N[C@H](C(=O)N[C@@]2(CC(C)C)CNC2=O)C(C)C)c(OC)c1OC` came in with a half-inhibitory concentration (IC50) of 1300 nM.

Turning to `COc1ccc(C[C@H](NC(=O)Cc2cccc(Oc3ccccc3)c2)C(=O)N[C@@H](C(=O)N[C@@]2(Cc3ccccc3)CNC2=O)C(C)(C)C)c(OC)c1OC`, the midpoint of inhibition, the IC50, lay at 4 nM.

Regarding `CC(C)C[C@@]1(NC(=O)[C@@H](NC(=O)[C@H](Cc2ccccc2)NC(=O)Cc2cccc(Oc3ccccc3)c2)C(C)C)CNC1=O`, the IC50 amounted to 20 nM.

As for `COc1ccc(C[C@H](NC(=O)Cc2cccc(Oc3ccccc3)c2)C(=O)N[C@H](C(=O)N[C@@]2(Cc3ccccc3)CNC2=O)C(C)(C)C)c(OC)c1OC`, 280 nM corresponded to half-maximal inhibition (IC50).

Tested on in a further assay: not listed separately
Kind of assay: Inhibition of post-glutamyl-peptide hydrolytic activity of human 20S proteasome. The method, boiled down: as §1
Compound `COc1ccc(C[C@H](NC(=O)Cc2cccc(Oc3ccccc3)c2)C(=O)N[C@H](C(=O)N[C@]2(Cc3ccccc3)CNC2=O)C(C)C)c(OC)c1OC` yielded an IC50 greater than 20000 nM.

Consider `COc1ccc(C[C@H](NC(=O)Cc2cccc(Oc3ccccc3)c2)C(=O)N[C@H](C(=O)N[C@]2(CC(C)C)CNC2=O)C(C)C)c(OC)c1OC`, for which the 50% inhibitory concentration (IC50) is greater than 100000 nM.

`CC(C)C[C@@]1(NC(=O)[C@@H](NC(=O)[C@H](Cc2ccccc2)NC(=O)Cc2cccc(Oc3ccccc3)c2)C(C)C)CNC1=O` returned an IC50 greater than 20000 nM.

Tested on in a further assay: not listed separately
The assay can be described thus: Inhibition of trypsin-like activity of human 20S proteasome. The method, boiled down: as §1
`COc1ccc(C[C@H](NC(=O)Cc2cccc(Oc3ccccc3)c2)C(=O)N[C@H](C(=O)N[C@]2(Cc3ccccc3)CNC2=O)C(C)C)c(OC)c1OC` showed a half-inhibitory concentration (IC50) of 19000 nM.

As to `COc1ccc(C[C@H](NC(=O)Cc2cccc(Oc3ccccc3)c2)C(=O)N[C@H](C(=O)N[C@]2(CC(C)C)CNC2=O)C(C)C)c(OC)c1OC`, it took 1100 nM to reach half-maximal inhibition (IC50).

The species named for the next assay is Homo sapiens. The assay can be described thus: Inhibition of thrombin at 25 uM.
Consider `COc1ccc(C[C@H](NC(=O)Cc2cccc(Oc3ccccc3)c2)C(=O)N[C@H](C(=O)N[C@]2(Cc3ccccc3)CNC2=O)C(C)C)c(OC)c1OC`, for which the outcome was inactive.

Consider `COc1ccc(C[C@H](NC(=O)Cc2cccc(Oc3ccccc3)c2)C(=O)N[C@H](C(=O)N[C@]2(CC(C)C)CNC2=O)C(C)C)c(OC)c1OC`, for which the outcome was inactive.

As to `CC(C)C[C@@]1(NC(=O)[C@@H](NC(=O)[C@H](Cc2ccccc2)NC(=O)Cc2cccc(Oc3ccccc3)c2)C(C)C)CNC1=O`, the outcome was inactive.

Another assay deals with MDA-MB-435. Kind of assay: Antiproliferative activity against human MDA-MB-435 cells by MTT assay. Format: functional, cell-based. The method, boiled down:
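MDA-MB-435 human breast carcinoma cells grown in MEM with 10% FCS, penicillin/streptomycin, 4 mM L-glutamine, 1 mM sodium pyruvate, non-essential amino acids and 20 mM Hepes. Compound exposure for 24, 48 or 72 h. Proliferation read by MTT-based CellTiter96 assay.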
Compound `COc1ccc(C[C@H](NC(=O)Cc2cccc(Oc3ccccc3)c2)C(=O)N[C@H](C(=O)N[C@]2(Cc3ccccc3)CNC2=O)C(C)C)c(OC)c1OC` returned a half-maximal inhibitory concentration (IC50) of 32 nM.

With `COc1ccc(C[C@H](NC(=O)Cc2cccc(Oc3ccccc3)c2)C(=O)N[C@H](C(=O)N[C@]2(CC(C)C)CNC2=O)C(C)C)c(OC)c1OC`, half-maximal inhibition (IC50) was put at 34 nM.

`CC(C)C[C@@]1(NC(=O)[C@@H](NC(=O)[C@H](Cc2ccccc2)NC(=O)Cc2cccc(Oc3ccccc3)c2)C(C)C)CNC1=O` displayed a half-inhibitory concentration (IC50) of 1200 nM.

The species entered for the next assay is Homo sapiens. Kind of assay: Selectivity for chymotrypsin-like activity of human 20S proteasome over trypsin-like activity of human 20S proteasome.
As to `COc1ccc(C[C@H](NC(=O)Cc2cccc(Oc3ccccc3)c2)C(=O)N[C@H](C(=O)N[C@]2(Cc3ccccc3)CNC2=O)C(C)C)c(OC)c1OC`, the Ratio was 350.

In the case of `COc1ccc(C[C@H](NC(=O)Cc2cccc(Oc3ccccc3)c2)C(=O)N[C@H](C(=O)N[C@]2(CC(C)C)CNC2=O)C(C)C)c(OC)c1OC`, the Ratio came to 350.

For `CC(C)C[C@@]1(NC(=O)[C@@H](NC(=O)[C@H](Cc2ccccc2)NC(=O)Cc2cccc(Oc3ccccc3)c2)C(C)C)CNC1=O`, the Ratio came to 350.

Another assay is filed under the species Homo sapiens. Kind of assay: Inhibition of chymotrypsin at 25 uM.
As for `COc1ccc(C[C@H](NC(=O)Cc2cccc(Oc3ccccc3)c2)C(=O)N[C@H](C(=O)N[C@]2(Cc3ccccc3)CNC2=O)C(C)C)c(OC)c1OC`, the outcome was inactive.

Take `COc1ccc(C[C@H](NC(=O)Cc2cccc(Oc3ccccc3)c2)C(=O)N[C@H](C(=O)N[C@]2(CC(C)C)CNC2=O)C(C)C)c(OC)c1OC`: the outcome was inactive.

For the compound `CC(C)C[C@@]1(NC(=O)[C@@H](NC(=O)[C@H](Cc2ccccc2)NC(=O)Cc2cccc(Oc3ccccc3)c2)C(C)C)CNC1=O`, the outcome was inactive.

The species entered for the next assay is Homo sapiens. Kind of assay: Inhibition of calpain at 25 uM.
As to `COc1ccc(C[C@H](NC(=O)Cc2cccc(Oc3ccccc3)c2)C(=O)N[C@H](C(=O)N[C@]2(Cc3ccccc3)CNC2=O)C(C)C)c(OC)c1OC`, the result was inactive.

For `COc1ccc(C[C@H](NC(=O)Cc2cccc(Oc3ccccc3)c2)C(=O)N[C@H](C(=O)N[C@]2(CC(C)C)CNC2=O)C(C)C)c(OC)c1OC`, the outcome was inactive.

For `CC(C)C[C@@]1(NC(=O)[C@@H](NC(=O)[C@H](Cc2ccccc2)NC(=O)Cc2cccc(Oc3ccccc3)c2)C(C)C)CNC1=O`, the outcome was inactive.
